# Source: ChEMBL document CHEMBL4706593, “Induced protein degradation of histone deacetylases 3 (HDAC3) by proteolysis targeting chimera (PROTAC)” (Eur J Med Chem, 2020)
# pIC50: −log10 of the molar value. The source made the active and inactive calls. The calls are words filed in the database; no cut-off is given here.
# How the values were obtained:
# RAW264.7 [1] = assay: Cytotoxicity against mouse RAW264.7 cells assessed as reduction in cell proliferation at 3 uM measured after 24 hrs by MTS assay relative to control; type: cell-based; parameters: scale not given: the % may be the effect or the level left; conditions: raw264.7, 24 h
# Summary of the method: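 RAW264.7 cells (passage 5–16, DMEM GlutaMAX with 10% heated FBS, 37 °C, 5% CO2) seeded at 25,000 cells/cm2. Next day, medium swapped for fresh medium containing compound. After 24h, CellTiter 96 AQueous One (MTS) added, 2h at 37 °C in dark. Absorbance read at 490 nm and expressed as % of control.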
# [2] = Down regulation of NFkappaB p65 expression in LPS/IFNgamma-induced mouse RAW264.7 cells at 10 uM incubated for 20 hrs followed by LPS/IFNgamma stimulation and measured after 4 hrs by Western blot analysis; conditions: raw264.7, 24 h
# Summary of the method: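 RAW264.7 cells treated and NF-κB p65 protein measured by western blot with p65 antibody (1:2500), β-actin loading control, HRP secondary and chemiluminescent detection.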
# [3] = biological target: T1, Protein cereblon/Histone deacetylase 1 (Mus musculus) (UniProt O09106+Q8C7D2); assay: Protac activity at CRBN/HDAC1 in mouse RAW264.7 cells assessed as induction of HDAC1 degradation at 10 uM by Western blot analysis; type: cell-based
# Summary of the method: (§1)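 RAW264.7 macrophages treated at 10 µM. Cells lysed in ice-cold HEPES/MgCl2/EDTA/0.5% Triton X-100 with protease inhibitors, protein by BCA, 4–12% Bis-Tris SDS-PAGE, PVDF transfer. Probed with HDAC1, HDAC2 or HDAC3 antibodies (1:2000) and β-actin, then HRP secondary and chemiluminescence. Bands quantified by densitometry as fold of untreated control, mean ± SD of 2 independent experiments.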
# [4] = biological target: Histone deacetylase 3/Nuclear receptor corepressor 2 (HDAC3/NCoR2) (Homo sapiens, UniProt O15379); assay: Inhibition of human recombinant C-terminal His-tagged HDAC3 (1 to 428 residues)/N-terminal GST-tagged NCOR2 (395 to 489 residues) expressed in baculovirus infected Sf9 insect cells using Boc-Lys(epsilon-Ac)-AMC as substrate measured after 90 mins by fluorescence assay
# Summary of the method: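 Incubated with inhibitor dilutions (in 10% DMSO/buffer) and Boc-Lys(ε-Ac)-AMC, 90 min at 37 °C. Stopped with trypsin plus 200 µM vorinostat, 30 min at 37 °C.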
# Histone deacetylase 2 = Histone deacetylase 2 (Homo sapiens, UniProt Q92769); assay: Inhibition of recombinant human full-length C-terminal FLAG-tagged HDAC2 expressed in baculovirus infected Sf9 insect cells using Boc-Lys(epsilon-Ac)-AMC as substrate measured after 90 mins by fluorescence assay
# [5] = Cytotoxicity against mouse RAW264.7 cells assessed as cell survival up to 10 uM measured after 24 hrs by MTS assay relative to control; type: cell-based; conditions: read-out: Survival
# Summary of the method: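 RAW264.7 macrophages (ATCC, passage 5–16) grown in DMEM GlutaMAX with 10% heated FBS at 37 °C, 5% CO2. Cells seeded at 25,000 cells/cm2 and treated the next day in fresh medium with compound up to 10 μM for 24 h at 37 °C. CellTiter 96 AQueous One (MTS) reagent added for 2 h at 37 °C in the dark, absorbance read at 490 nm, expressed as % of control.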
# Histone deacetylase 1 = Histone deacetylase 1 (Homo sapiens, UniProt Q13547); assay: Inhibition of recombinant human C-terminal His/FLAG-tagged HDAC1 (1 to 482 residues) expressed in Sf9 insect cells using Boc-Lys(epsilon-Ac)-AMC as substrate measured after 90 mins by fluorescence assay
# [6] = biological target: T1, Protein cereblon/Histone deacetylase 1 (Mus musculus); assay: Protac activity at CRBN/HDAC1 in mouse RAW264.7 cells assessed as induction of HDAC1 degradation at 0.01 to 10 uM measured after 24 hrs by Western blot analysis; type: cell-based; conditions: dose 0.01-10 µM
# [7] = biological target: T2, Protein cereblon/Histone deacetylase 3 (Mus musculus) (UniProt O88895+Q8C7D2); assay: Protac activity at CRBN/HDAC3 in mouse RAW264.7 cells assessed as induction of HDAC3 degradation at 10 uM measured after 24 hrs in presence of CRBN ligand pomalidomide by Western blot analysis; type: cell-based
# Summary of the method: (§2)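 RAW264.7 cells pre-treated 1h with pomalidomide or CI994 (competitor), then the PROTAC added for 24h combined treatment. Control cells received competitor alone for 25h. HDAC3 measured by western blot, quantified as fold of untreated control, mean ± SD of 2 independent experiments.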
# [8] = biological target: T2, Protein cereblon/Histone deacetylase 3 (Mus musculus); assay: Protac activity at CRBN/HDAC3 in mouse RAW264.7 cells assessed as increase of H3K27 acetylation at 10 uM measured after 24 hrs by Western blot analysis; type: cell-based
# Summary of the method: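 RAW264.7 macrophages treated for 24h. H3K27 acetylation measured by western blot with acH3K27 antibody (1:1000), HRP detection. Bands quantified as fold of untreated control, mean ± SD of 2 independent experiments.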
# [9] = biological target: T2, Protein cereblon/Histone deacetylase 3 (Mus musculus); assay: Protac activity at CRBN/HDAC3 in mouse RAW264.7 cells assessed as induction of HDAC3 degradation at 10 uM measured after 24 hrs in presence of HDAC ligand CI994 by Western blot analysis; type: cell-based; summary of the method: as §2
# [10] = biological target: T3, Protein cereblon/Histone deacetylase 2 (Mus musculus) (UniProt P70288+Q8C7D2); assay: Protac activity at CRBN/HDAC2 in mouse RAW264.7 cells assessed as induction of HDAC2 degradation at 0.01 to 10 uM measured after 24 hrs by Western blot analysis; type: cell-based; conditions: dose 0.01-10 µM
# Summary of the method: (§3)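 RAW264.7 cells treated across 0.001–30 µM. Lysates blotted as standard, but membranes blocked in Odyssey buffer and probed with IRDye 680RD anti-mouse and 800CW anti-rabbit secondaries (1:10000). Bands imaged on a fluorescence scanner and quantified to derive DC50 (50% degradation concentration), expressed as percentage of untreated control, mean ± SD of 2–3 independent experiments.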
# [11] = biological target: T2, Protein cereblon/Histone deacetylase 3 (Mus musculus); assay: Protac activity at CRBN/HDAC3 in mouse RAW264.7 cells assessed as induction of HDAC3 degradation at 10 uM measured after 6 to 48 hrs by Western blot analysis; type: cell-based; conditions: time 6-48 hrs
# Summary of the method: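 RAW264.7 macrophages treated for the indicated times. HDAC3 level measured by western blot against β-actin. Bands quantified as fold of untreated control, mean ± SD of 2 independent experiments.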
# [12] = biological target: T2, Protein cereblon/Histone deacetylase 3 (Mus musculus); assay: Protac activity at CRBN/HDAC3 in mouse RAW264.7 cells assessed as induction of HDAC3 degradation at 10 uM measured after 24 hrs in presence of proteasome inhibitor bortezomib by Western blot analysis; type: cell-based
# Summary of the method: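 RAW264.7 macrophages treated 24h with bortezomib, the PROTAC, or both together. HDAC3 measured by western blot, quantified as fold of untreated control, mean ± SD of 2 independent experiments.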
# [13] = biological target: T4, Protein cereblon/Histone deacetylase 3 (Mus musculus, UniProt O88895+Q8C7D2); assay: Protac activity at CRBN/HDAC3 in mouse RAW264.7 cells assessed as induction of HDAC3 degradation measured after 24 hrs by Western blot analysis; type: cell-based; summary of the method: as §3
# T4 sequence (O88895 whole entry): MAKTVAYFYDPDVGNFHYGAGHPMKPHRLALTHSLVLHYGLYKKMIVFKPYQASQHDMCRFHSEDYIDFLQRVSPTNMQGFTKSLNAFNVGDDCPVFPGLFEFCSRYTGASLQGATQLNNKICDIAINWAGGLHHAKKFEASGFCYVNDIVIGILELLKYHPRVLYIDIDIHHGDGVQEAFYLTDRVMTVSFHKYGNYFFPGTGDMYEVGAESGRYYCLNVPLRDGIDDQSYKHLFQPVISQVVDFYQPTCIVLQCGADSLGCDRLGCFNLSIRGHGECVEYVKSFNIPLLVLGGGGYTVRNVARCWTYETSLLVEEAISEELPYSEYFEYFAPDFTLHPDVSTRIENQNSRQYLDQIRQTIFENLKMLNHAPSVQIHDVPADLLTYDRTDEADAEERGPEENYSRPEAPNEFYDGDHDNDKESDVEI
# T4 sequence (Q8C7D2 whole entry): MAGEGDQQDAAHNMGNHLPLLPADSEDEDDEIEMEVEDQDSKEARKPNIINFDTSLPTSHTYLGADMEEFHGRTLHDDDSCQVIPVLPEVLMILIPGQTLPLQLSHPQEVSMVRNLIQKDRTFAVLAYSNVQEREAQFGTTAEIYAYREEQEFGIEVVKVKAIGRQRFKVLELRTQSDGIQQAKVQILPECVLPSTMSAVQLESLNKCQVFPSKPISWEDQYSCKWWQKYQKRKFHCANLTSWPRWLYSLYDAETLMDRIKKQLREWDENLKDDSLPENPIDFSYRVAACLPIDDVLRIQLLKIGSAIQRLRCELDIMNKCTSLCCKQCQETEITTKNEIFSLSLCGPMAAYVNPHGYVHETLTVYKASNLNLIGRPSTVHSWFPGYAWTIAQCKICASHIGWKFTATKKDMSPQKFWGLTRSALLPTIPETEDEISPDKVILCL
# RAW264.7 [14] = assay: Effect on LPS/IFNgamma-induced IL-10 mRNA expression in mouse RAW264.7 cells at 1 uM incubated for 20 hrs followed by LPS/IFNgamma stimulation and measured after 4 hrs by RT-qPCR analysis; type: functional, cell-based; conditions: time 24.0 hrs
# Summary of the method: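 RAW264.7 macrophages treated for 24h, with LPS/IFNγ stimulation during the final 4h. Vehicle cells received a proportional DMSO dilution. Total RNA isolated from DPBS-washed cells and IL-10 transcription measured by RT-qPCR. Mean ± SD of 2–3 independent experiments.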
# [15] = biological target: T2, Protein cereblon/Histone deacetylase 3 (Mus musculus); assay: Protac activity at CRBN/HDAC3 in mouse RAW264.7 cells assessed as induction of HDAC3 degradation at 10 uM by Western blot analysis; type: cell-based; summary of the method: as §1
# [16] = biological target: T3, Protein cereblon/Histone deacetylase 2 (Mus musculus); assay: Protac activity at CRBN/HDAC2 in mouse RAW264.7 cells assessed as induction of HDAC2 degradation at 100 uM measured after 24 hrs by Western blot analysis; type: cell-based
# Summary of the method: (§4)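 RAW264.7 macrophages exposed to 1–100 µM for HDAC1/2/3 level assessment. Protein read by western blot: lysis, BCA, Bis-Tris SDS-PAGE, PVDF, overnight 4 °C primary antibodies (HDAC1, 2, 3 at 1:2000; β-actin 1:10000), HRP secondaries, chemiluminescence.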
# [17] = biological target: T2, Protein cereblon/Histone deacetylase 3 (Mus musculus); assay: Protac activity at CRBN/HDAC3 in mouse RAW264.7 cells assessed as induction of HDAC3 degradation at 10 to 100 uM measured after 24 hrs by Western blot analysis; type: cell-based; conditions: dose 10-100 µM; summary of the method: as §4
# [18] = biological target: Protein cereblon/Histone deacetylase 3 (Homo sapiens) (UniProt O15379+Q96SW2); assay: Protac activity at CRBN/HDAC3 in human A549 cells assessed as induction of HDAC3 degradation up to 50 uM by Western blot analysis; type: cell-based; conditions: dose microM <=50
# [19] = biological target: T1, Protein cereblon/Histone deacetylase 1 (Mus musculus); assay: Protac activity at CRBN/HDAC1 in mouse RAW264.7 cells assessed as induction of HDAC1 degradation at 30 to 100 uM measured after 24 hrs by Western blot analysis; type: cell-based; conditions: dose 30-100 µM; summary of the method: as §4
# [20] = biological target: T3, Protein cereblon/Histone deacetylase 2 (Mus musculus); assay: Protac activity at CRBN/HDAC2 in mouse RAW264.7 cells assessed as induction of HDAC2 degradation at 10 uM by Western blot analysis; type: cell-based; summary of the method: as §1
# Chain of Histone deacetylase 2 (Q92769 whole entry): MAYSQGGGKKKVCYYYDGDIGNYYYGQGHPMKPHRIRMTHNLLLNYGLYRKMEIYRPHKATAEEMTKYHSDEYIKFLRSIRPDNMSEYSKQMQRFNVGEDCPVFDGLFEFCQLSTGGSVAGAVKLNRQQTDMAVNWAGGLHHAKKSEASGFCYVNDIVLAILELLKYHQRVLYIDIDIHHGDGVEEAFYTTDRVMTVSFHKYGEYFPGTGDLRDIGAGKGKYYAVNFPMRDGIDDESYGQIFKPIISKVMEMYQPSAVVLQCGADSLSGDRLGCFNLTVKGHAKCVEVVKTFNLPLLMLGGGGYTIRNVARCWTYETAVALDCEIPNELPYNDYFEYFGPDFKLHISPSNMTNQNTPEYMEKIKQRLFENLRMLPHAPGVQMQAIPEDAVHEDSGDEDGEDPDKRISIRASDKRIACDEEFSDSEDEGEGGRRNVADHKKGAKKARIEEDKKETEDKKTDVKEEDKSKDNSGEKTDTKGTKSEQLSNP
# Chain of Histone deacetylase 3/Nuclear receptor corepressor 2 (HDAC3/NCoR2) (O15379 whole entry, the tested form may be a part): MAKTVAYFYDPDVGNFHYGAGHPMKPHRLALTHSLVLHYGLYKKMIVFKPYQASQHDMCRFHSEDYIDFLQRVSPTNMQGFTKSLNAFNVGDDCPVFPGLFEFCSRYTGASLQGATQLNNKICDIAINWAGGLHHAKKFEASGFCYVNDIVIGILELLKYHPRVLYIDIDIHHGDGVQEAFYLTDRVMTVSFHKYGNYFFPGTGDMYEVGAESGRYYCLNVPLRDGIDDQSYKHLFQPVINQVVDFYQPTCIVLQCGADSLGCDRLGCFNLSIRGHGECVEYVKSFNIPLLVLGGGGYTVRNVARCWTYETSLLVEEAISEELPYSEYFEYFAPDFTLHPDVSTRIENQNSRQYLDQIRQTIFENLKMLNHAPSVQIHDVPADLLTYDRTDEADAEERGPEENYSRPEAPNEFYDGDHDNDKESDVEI
# Chain of Histone deacetylase 3/Nuclear receptor corepressor 2 (HDAC3/NCoR2) (Q9Y618 whole entry, further chain, the tested form may be a part): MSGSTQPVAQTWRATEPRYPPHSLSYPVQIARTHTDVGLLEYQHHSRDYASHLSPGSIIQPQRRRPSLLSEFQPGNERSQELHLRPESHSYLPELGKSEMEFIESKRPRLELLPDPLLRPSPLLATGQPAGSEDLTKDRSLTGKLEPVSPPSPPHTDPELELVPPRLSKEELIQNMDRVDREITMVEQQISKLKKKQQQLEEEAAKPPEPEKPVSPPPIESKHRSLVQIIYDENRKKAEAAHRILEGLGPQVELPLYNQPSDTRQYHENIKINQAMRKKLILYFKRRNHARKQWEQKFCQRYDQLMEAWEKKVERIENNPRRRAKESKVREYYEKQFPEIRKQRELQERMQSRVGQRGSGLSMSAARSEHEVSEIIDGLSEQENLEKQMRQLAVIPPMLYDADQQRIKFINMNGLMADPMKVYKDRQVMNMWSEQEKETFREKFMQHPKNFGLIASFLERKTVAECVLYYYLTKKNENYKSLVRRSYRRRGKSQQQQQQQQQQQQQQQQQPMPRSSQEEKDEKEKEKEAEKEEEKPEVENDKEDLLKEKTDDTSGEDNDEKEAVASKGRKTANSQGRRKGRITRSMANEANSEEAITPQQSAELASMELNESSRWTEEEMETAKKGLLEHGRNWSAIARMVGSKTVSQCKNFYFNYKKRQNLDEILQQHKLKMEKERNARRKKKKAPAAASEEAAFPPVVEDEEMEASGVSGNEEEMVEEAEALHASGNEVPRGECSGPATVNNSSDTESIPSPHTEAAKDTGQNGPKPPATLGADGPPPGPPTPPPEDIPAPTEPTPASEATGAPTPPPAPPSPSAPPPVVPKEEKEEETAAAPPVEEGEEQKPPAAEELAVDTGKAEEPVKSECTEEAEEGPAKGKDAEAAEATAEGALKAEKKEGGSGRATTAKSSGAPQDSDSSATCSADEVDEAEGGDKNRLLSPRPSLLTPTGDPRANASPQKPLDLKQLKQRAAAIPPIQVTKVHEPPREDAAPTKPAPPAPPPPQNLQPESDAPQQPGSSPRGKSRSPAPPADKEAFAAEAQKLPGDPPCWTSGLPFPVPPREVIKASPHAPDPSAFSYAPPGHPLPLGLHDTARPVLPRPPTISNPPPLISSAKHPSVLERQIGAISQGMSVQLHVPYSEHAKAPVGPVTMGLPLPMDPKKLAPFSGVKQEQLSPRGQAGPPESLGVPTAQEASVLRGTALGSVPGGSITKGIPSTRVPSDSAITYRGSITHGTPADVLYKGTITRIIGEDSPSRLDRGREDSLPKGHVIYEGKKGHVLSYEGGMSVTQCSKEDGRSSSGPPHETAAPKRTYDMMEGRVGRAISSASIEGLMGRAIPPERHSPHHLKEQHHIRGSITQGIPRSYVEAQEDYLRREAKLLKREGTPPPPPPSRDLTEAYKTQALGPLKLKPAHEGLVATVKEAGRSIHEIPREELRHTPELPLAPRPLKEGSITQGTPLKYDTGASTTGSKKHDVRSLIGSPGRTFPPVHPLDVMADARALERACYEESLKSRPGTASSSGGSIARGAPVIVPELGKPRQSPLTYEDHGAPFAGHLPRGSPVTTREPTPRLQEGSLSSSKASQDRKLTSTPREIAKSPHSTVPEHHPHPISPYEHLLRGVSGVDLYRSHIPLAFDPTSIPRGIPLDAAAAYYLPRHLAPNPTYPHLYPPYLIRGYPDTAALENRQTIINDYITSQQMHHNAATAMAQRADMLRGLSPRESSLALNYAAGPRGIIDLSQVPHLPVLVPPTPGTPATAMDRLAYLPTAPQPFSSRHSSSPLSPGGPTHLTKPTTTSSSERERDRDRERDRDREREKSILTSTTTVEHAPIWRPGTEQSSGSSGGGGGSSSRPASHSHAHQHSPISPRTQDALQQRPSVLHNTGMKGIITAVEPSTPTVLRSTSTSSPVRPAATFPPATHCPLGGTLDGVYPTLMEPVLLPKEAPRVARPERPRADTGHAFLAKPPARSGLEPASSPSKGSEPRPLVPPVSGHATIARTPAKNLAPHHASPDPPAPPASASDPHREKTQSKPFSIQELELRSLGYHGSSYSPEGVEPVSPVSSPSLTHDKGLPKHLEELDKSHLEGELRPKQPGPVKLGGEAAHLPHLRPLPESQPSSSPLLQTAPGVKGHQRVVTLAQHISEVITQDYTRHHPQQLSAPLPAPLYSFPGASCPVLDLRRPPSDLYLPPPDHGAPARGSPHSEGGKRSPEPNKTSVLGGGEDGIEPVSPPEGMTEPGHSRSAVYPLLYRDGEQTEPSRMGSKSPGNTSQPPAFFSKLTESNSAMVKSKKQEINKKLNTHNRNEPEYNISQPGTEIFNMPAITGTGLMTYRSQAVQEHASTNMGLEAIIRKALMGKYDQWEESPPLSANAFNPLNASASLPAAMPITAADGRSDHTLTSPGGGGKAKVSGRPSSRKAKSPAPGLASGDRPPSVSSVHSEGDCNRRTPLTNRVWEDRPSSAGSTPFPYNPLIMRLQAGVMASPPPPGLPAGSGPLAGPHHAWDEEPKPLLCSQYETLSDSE
# T1 sequence (O09106 whole entry, looked up, one chain of several): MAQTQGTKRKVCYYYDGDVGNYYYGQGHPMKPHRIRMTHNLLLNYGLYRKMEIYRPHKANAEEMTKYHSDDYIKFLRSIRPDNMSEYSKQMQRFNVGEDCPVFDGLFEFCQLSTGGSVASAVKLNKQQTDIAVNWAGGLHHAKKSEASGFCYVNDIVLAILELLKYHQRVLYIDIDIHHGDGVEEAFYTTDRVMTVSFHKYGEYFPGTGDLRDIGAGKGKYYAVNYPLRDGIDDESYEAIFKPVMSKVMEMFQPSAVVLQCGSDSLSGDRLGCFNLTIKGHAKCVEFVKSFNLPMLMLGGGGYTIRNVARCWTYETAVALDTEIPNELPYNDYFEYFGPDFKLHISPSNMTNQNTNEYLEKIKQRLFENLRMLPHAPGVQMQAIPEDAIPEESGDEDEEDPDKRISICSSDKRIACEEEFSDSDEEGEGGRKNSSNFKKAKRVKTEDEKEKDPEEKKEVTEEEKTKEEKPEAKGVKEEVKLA
# Chain of Histone deacetylase 1 (Q13547 whole entry, the tested form may be a part): as the sequence (O09106 whole entry, looked up, one chain of several) above, with K8R, E399D, D424E counted along it
# T3 sequence (P70288 whole entry, looked up, one chain of several): as the sequence (Q92769 whole entry) above, with V289A, T477P, T480A counted along it
# Chain of Protein cereblon/Histone deacetylase 3 (Homo sapiens) (O15379 whole entry, looked up): as the sequence (O15379 whole entry, the tested form may be a part) above
# Chain of Protein cereblon/Histone deacetylase 3 (Homo sapiens) (Q96SW2 whole entry, looked up): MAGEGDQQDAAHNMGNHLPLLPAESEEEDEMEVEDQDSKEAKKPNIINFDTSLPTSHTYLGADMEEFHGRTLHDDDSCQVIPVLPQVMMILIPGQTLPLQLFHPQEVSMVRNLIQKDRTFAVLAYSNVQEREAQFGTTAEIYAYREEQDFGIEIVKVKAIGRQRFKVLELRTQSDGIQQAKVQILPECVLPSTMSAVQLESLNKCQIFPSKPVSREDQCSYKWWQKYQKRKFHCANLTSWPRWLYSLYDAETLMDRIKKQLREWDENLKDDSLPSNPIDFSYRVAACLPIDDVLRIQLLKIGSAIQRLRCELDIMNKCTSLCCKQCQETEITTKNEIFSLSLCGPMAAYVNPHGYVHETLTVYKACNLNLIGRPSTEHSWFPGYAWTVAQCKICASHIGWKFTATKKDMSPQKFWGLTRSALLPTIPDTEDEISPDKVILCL
SMILES,Activity [2],Activity [3],pIC50 [4],pIC50 (Histone deacetylase 2),viability at 24 h [5] [%],pIC50 (Histone deacetylase 1),Activity [15],further results
CC(=O)Nc1ccc(C(=O)Nc2ccccc2N)cc1 [TACEDINALINE],,,,,,,,Activity (RAW264.7 [1]): 30%
Nc1cccc2c1CN(C1CCC(=O)NC1=O)C2=O (stereo not given) [LENALIDOMIDE],Toxic,,,,,,,
Nc1ccccc1NC(=O)c1ccc(NC(=O)CCCCNc2cccc3c2C(=O)N(C2CCC(=O)NC2=O)C3=O)cc1 (stereo not given),,inactive,6.00,6.00,> 80,6.38,,
O=C1CCC(N2C(=O)c3ccccc3C2=O)C(=O)N1 (stereo not given) [THALIDOMIDE],Toxic,,,,,,,
Nc1cc(F)ccc1NC(=O)c1ccc(NC(=O)CCCCNC(=O)CNc2cccc3c2C(=O)N(C2CCC(=O)NC2=O)C3=O)cc1 (stereo not given),Toxic,,5.96,5.38,,5.44,,Activity [6]: inactive; Activity [7]: inactive; Activity [8]: Active; Activity [9]: inactive; Activity [10]: inactive; Activity [11]: Active; Activity [12]: inactive; DC50 [13]: 320 nM; Activity (RAW264.7 [14]): inactive
Nc1cccc2c1C(=O)N(C1CCC(=O)NC1=O)C2=O (stereo not given) [POMALIDOMIDE],Toxic,,,,,,,
Nc1ccccc1NC(=O)c1ccc(NC(=O)CCCNc2cccc3c2C(=O)N(C2CCC(=O)NC2=O)C3=O)cc1 (stereo not given),,inactive,6.06,5.92,> 80,6.44,Active,
Nc1ccccc1NC(=O)c1ccc(NC(=O)CCCCNC(=O)CNc2cccc3c2C(=O)N(C2CCC(=O)NC2=O)C3=O)cc1 (stereo not given),,inactive,6.28,6.21,> 80,6.54,Active,Activity [16]: Active; Activity [17]: Active; Activity [18]: inactive; Activity [19]: Active
Nc1ccccc1NC(=O)c1ccc(NC(=O)CCCCCNc2cccc3c2C(=O)N(C2CCC(=O)NC2=O)C3=O)cc1 (stereo not given),,inactive,6.27,6.01,> 80,6.66,,Activity [20]: Active
Nc1ccccc1NC(=O)c1ccc(NC(=O)CCCNC(=O)CNc2cccc3c2C(=O)N(C2CCC(=O)NC2=O)C3=O)cc1 (stereo not given),,inactive,6.25,5.82,> 80,6.49,inactive,
